Experimental findings from ChEMBL document CHEMBL1949634, “Synthesis and evaluation of a novel series of indoloisoquinolines as small molecule anti-malarial leads” (Bioorg Med Chem Lett, 2012) are described below.

Broadly, the IC50 is the midpoint of a concentration-inhibition curve. Lower therefore signals greater potency in that assay.

Calls of active or inactive are those of the source. The calls are words filed in the database; no cut-off is given here.

Type in all cases: functional, organism-based
Experiment [1] concerns Plasmodium falciparum. As to the kind of experiment: Anti-malarial activity against intraerythrocytic ring stage culture of chloroquine-resistant Plasmodium falciparum Dd2 after 48 hrs by lactate dehydrogenase assay. Conditions: Dd2, 48 h. Summed up:
(§1)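 Sorbitol-synchronised ring-stage parasites at 2% haematocrit and 1% parasitaemia, kept at 37 °C in 1% O2/3% CO2/96% N2, were given five-fold drug dilutions from 100 mM DMSO stocks for 48 h. Growth reference wells had no drug, and 0% wells had artemether at 100 nM. LDH was read with Malstat/APAD plus NBT/PES (1 h, dark, room temperature, A650). IC50 came from log dose–response curves of mean growth, n ≥ 6.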

Experiment [2] relates to Plasmodium falciparum. As to the kind of experiment: Anti-malarial activity against Plasmodium falciparum trophozoites assessed as induction of morphological changes at 5 uM.
Experiment [3] has as its system Plasmodium falciparum. As to the kind of experiment: Anti-malarial activity against intraerythrocytic ring stage culture of chloroquine-sensitive Plasmodium falciparum 3D7 after 48 hrs by lactate dehydrogenase assay. Conditions: 3D7, 48 h. Put shortly:
as §1

The compound `O=C1CCC[C@H]2c3[nH]c4ccccc4c3C[C@H](CO)N12` showed an IC50 in experiment [1] of 56 µM.

In experiment [1], `C=CCOC[C@H]1Cc2c(n(Cc3ccncc3)c3ccccc23)[C@@H]2CCCC(=O)N12` showed an IC50 of 2.1 µM.

The compound `O=C1CCC[C@@H]2c3c(c4ccccc4n3Cc3ccccc3)C[C@@H](COCc3ccccc3)N12` yielded an IC50 in experiment [1] of 12 µM.

For the compound `C=CCn1c2c(c3ccccc31)C[C@H](CO)N1C(=O)CCC[C@@H]21`, the IC50 in experiment [1] is 41 µM.

In turn, `O=C1CCC[C@H]2c3c(c4ccccc4n3Cc3ccccc3)C[C@H](COCC3CCCCC3)N12` displayed an IC50 in experiment [1] of 19 µM.

As for `COC[C@H]1Cc2c(n(Cc3ccccc3)c3ccccc23)[C@@H]2CCCCN12`, in experiment [1], the half-maximal inhibitory concentration (IC50) worked out at 3.3 µM.

`C=CCOC[C@H]1Cc2c(n(CC3CCCCC3)c3ccccc23)[C@@H]2CCCC(=O)N12`: in experiment [1], the IC50 was 9 µM.

`O=C1CCC[C@H]2c3c(c4ccccc4n3Cc3ccccc3)C[C@H](COCc3ccccc3)N12` returned an IC50 in experiment [1] of 3.5 µM. The outcome in experiment [2] was Active.

For the compound `CCCOC[C@H]1Cc2c(n(Cc3ccccc3)c3ccccc23)[C@@H]2CCCC(=O)N12`, the IC50 in experiment [1] was 2.8 µM.

`C=CCOC[C@@H]1Cc2c(n(Cc3ccccc3)c3ccccc23)[C@H]2CCCC(=O)N12`: the IC50 in experiment [1] came to 35 µM.

Turning to `O=C1CCC[C@@H]2c3[nH]c4ccccc4c3C[C@@H](CO)N12`, the IC50 in experiment [1] stood at 71 µM.

Take `C=CCOC[C@@H]1Cc2c(n(CC=C)c3ccccc23)[C@H]2CCCC(=O)N12`: half-maximal inhibition in experiment [1] (IC50) was put at 16 µM.

`C=CCOC[C@H]1Cc2c(n(CC=C)c3ccccc23)[C@@H]2CCCC(=O)N12`: it took 13 µM to reach half-maximal inhibition in experiment [1] (IC50).

Take `C=CCOC[C@H]1Cc2c(n(CC3CCC3)c3ccccc23)[C@@H]2CCCC(=O)N12`: inhibition in experiment [1] was half-maximal at 7 µM (IC50).

In the case of `COC[C@H]1Cc2c(n(C)c3ccccc23)[C@@H]2CCCC(=O)N12`, the results for the concentration for half-maximal inhibition (IC50) in experiment [1] and in experiment [3] were 29 µM and 41 µM, respectively.

As for `C=CCOC[C@H]1Cc2c(n(Cc3ccccc3)c3ccccc23)[C@@H]2CCCC(=O)N12`, the IC50 worked out at 1.3 µM in experiment [1] and 1.7 µM in experiment [3].

With `C=CCOC[C@H]1Cc2c(n(Cc3ccccc3)c3ccccc23)[C@@H]2CCCCN12`, in experiment [1], the half-maximal inhibitory concentration (IC50) was found to be 1.5 µM.

Compound `C=C[C@H]1CC(=O)N2[C@@H](COCc3ccccc3)Cc3c(n(Cc4ccccc4)c4ccccc34)[C@@H]2C1` came in with an IC50 in experiment [1] of 13 µM.

As for `COC[C@H]1Cc2c(n(Cc3ccccc3)c3ccccc23)[C@@H]2CCCC(=O)N12`, the IC50 was found to be 1.3 µM in experiment [1] and 2.3 µM in experiment [3].

The compound `C=CCOC[C@H]1Cc2c(n(Cc3ccccc3)c3ccccc23)[C@@H]2C[C@@H](C=C)CC(=O)N12` came in with an IC50 in experiment [1] of 1.1 µM. Also, the result in experiment [2] was Active.

`COC[C@@H]1Cc2c(n(Cc3ccccc3)c3ccccc23)[C@H]2CCCC(=O)N12` came in with an IC50 in experiment [1] of 32 µM.

Regarding `O=C1CCC[C@H]2c3c(c4ccccc4n3Cc3ccccc3)C[C@H](CO)N12`, the midpoint of inhibition in experiment [1], the IC50, lay at 5 µM.

For the compound `C=C[C@@H]1CC(=O)N2[C@H](COCc3ccccc3)Cc3c(n(Cc4ccccc4)c4ccccc34)[C@H]2C1`, half-maximal inhibition in experiment [1] (IC50) required 20 µM.

As to `COC[C@@H]1Cc2c(n(C)c3ccccc23)[C@H]2CCCC(=O)N12`, the half-inhibitory concentration (IC50) in experiment [1] was found to be 30 µM.

On to `O=C1C=CC[C@H]2c3c(c4ccccc4n3Cc3ccccc3)C[C@H](COCc3ccccc3)N12`, for which the midpoint of inhibition in experiment [1], the IC50, lay at 3.6 µM.

With `C=CCOC[C@H]1Cc2c(n(Cc3ccccc3)c3ccccc23)[C@@H]2CC=CC(=O)N12`, in experiment [1], the midpoint of inhibition, the IC50, lay at 1.7 µM.
